This note sets out measurements from ChEMBL document CHEMBL5661979, “Pharmacological inhibition of BMK1 suppresses tumor growth through promyelocytic leukemia protein” (Cancer Cell, 2010).

The target in assay [1] is Dual specificity mitogen-activated protein kinase kinase 1 (Homo sapiens, UniProt Q02750). Nature of the assay: Inhibition of MAP2K1 in human HeLa cells lysate pre incubated for 15 mins followed by ATP acyl phosphate probe addition and measured after 10 mins by LC-MS/MS analysis. Format: subcellular.
Assay [2] has as its target Mitogen-activated protein kinase kinase kinase 1 (Homo sapiens, UniProt Q13233). Nature of the assay: Inhibition of MAP3K1 in human HeLa cells lysate pre incubated for 15 mins followed by ADP acyl phosphate probe addition and measured after 10 mins by LC-MS/MS analysis. Format: subcellular.
A short description of assay [3]: Inhibition of PCTAIRE2/ICK in human HeLa cells lysate pre incubated for 15 mins followed by ADP acyl phosphate probe addition and measured after 10 mins by LC-MS/MS analysis. Format: subcellular.
In assay [4] the target is T1, STE20-related kinase adapter protein beta (Homo sapiens) (UniProt Q9C0K7).
T1 sequence (whole entry): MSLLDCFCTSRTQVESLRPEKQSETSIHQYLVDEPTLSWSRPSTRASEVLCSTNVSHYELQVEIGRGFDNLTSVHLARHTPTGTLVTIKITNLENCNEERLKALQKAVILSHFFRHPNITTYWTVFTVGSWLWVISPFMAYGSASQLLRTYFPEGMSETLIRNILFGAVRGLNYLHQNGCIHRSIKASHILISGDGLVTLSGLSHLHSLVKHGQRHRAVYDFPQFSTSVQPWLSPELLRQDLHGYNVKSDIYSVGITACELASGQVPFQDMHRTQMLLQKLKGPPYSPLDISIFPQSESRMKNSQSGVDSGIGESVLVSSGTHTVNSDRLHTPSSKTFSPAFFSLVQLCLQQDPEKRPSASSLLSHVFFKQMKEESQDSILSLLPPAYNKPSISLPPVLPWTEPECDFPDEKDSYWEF
Nature of the assay: Inhibition of ALS2CR2 in human HeLa cells lysate at 50 uM pre incubated for 15 mins followed by ADP acyl phosphate probe addition and measured after 10 mins by LC-MS/MS analysis relative to control. Format: subcellular. The settings on record: time 25.0 min. In a few lines: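 HeLa cell lysates (5 mg/mL total protein) were preincubated with inhibitor at 0, 0.8, 2, 10 or 50 μM for 15 min. ATP or ADP acylphosphate probe was then added (5 μM final) for 10 min, and reactions were stopped with urea. Up to four fragment ions per kinase probe-peptide were quantified by targeted MS. % inhibition was taken relative to untreated lysate. Run in duplicate.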

The target in assay [5] is T2, Dual specificity mitogen-activated protein kinase kinase 4 (Homo sapiens) (UniProt P45985).
T2 sequence (whole entry): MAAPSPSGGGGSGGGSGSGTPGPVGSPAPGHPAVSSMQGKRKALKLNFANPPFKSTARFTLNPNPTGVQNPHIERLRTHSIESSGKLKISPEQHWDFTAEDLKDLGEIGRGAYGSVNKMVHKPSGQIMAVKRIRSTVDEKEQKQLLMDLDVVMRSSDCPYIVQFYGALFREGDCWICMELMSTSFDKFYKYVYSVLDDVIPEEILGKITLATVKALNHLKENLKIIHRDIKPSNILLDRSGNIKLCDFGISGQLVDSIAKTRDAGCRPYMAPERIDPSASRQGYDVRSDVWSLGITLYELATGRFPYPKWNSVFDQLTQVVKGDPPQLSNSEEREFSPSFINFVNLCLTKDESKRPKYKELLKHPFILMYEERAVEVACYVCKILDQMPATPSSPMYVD
Nature of the assay: Inhibition of MAP2K4 in human HeLa cells lysate at 50 uM pre incubated for 15 mins followed by ADP acyl phosphate probe addition and measured after 10 mins by LC-MS/MS analysis relative to control. The class given is subcellular. As to conditions: time 25.0 min.

Assay [6] is described as follows: Inhibition of MAP3K2/MAP3K3 in human HeLa cells lysate at 10 uM pre incubated for 15 mins followed by ADP acyl phosphate probe addition and measured after 10 mins by LC-MS/MS analysis relative to control. The settings on record: 25 min, condition cancer.
Assay [7] addresses Ribosomal protein S6 kinase alpha-5 (Homo sapiens, UniProt O75582). Kind of assay: Inhibition of MSK1 domain 1 K1 site in human HeLa cells lysate at 10 uM pre incubated for 15 mins followed by ADP acyl phosphate probe addition and measured after 10 mins by LC-MS/MS analysis relative to control. The settings on record: time 25.0 min. Format: subcellular.
In assay [8] the target is Peripheral plasma membrane protein CASK (Homo sapiens) (UniProt O14936). Nature of the assay: Inhibition of CASK in human HeLa cells lysate at 2 uM pre incubated for 15 mins followed by ADP acyl phosphate probe addition and measured after 10 mins by LC-MS/MS analysis relative to control. The class given is subcellular. As to conditions: time 25.0 min. In a few lines:
(§1)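 KiNativ profiling in HeLa lysate (5 mg/mL total protein). Lysate incubated 15 min with inhibitor at 50, 10, 2, 0.8 or 0 μM. ATP or ADP acylphosphate probe then added (5 μM final) and reacted 10 min. Reaction stopped with urea and analysed by targeted MS, using up to four fragment ions per kinase peptide-probe conjugate. % inhibition taken against untreated lysate. Run in duplicate.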

Assay [9] has as its target Serine-protein kinase ATM (Homo sapiens, UniProt Q13315). Kind of assay: Inhibition of ATM in human HeLa cells lysate at 2 uM pre incubated for 15 mins followed by ADP acyl phosphate probe addition and measured after 10 mins by LC-MS/MS analysis relative to control. The settings on record: time 25.0 min. Format: subcellular. Summed up:
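KiNativ-type profiling in HeLa lysate (5 mg/mL total protein). Lysate preincubated 15 min with inhibitor at 50, 10, 2, 0.8 or 0 μM, then ATP or ADP acylphosphate probe added (5 μM final) for 10 min. Reaction stopped with urea and analysed by targeted MS, using up to four fragment ions per kinase peptide-probe conjugate. % inhibition calculated against untreated lysate. Duplicate reactions.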

Assay [10] has as its target T3, STE20-like serine/threonine-protein kinase (Homo sapiens, UniProt Q9H2G2). Nature of the assay: Inhibition of SLK in human HeLa cells lysate at 50 uM pre incubated for 15 mins followed by ATP acyl phosphate probe addition and measured after 10 mins by LC-MS/MS analysis relative to control. The class given is subcellular. As to conditions: time 25.0 min.
In assay [11] the target is p38 delta/gamma (Homo sapiens) (UniProt O15264+P53778). Kind of assay: Inhibition of p38d/p38g in human HeLa cells lysate at 2 uM pre incubated for 15 mins followed by ATP acyl phosphate probe addition and measured after 10 mins by LC-MS/MS analysis relative to control. Format: subcellular. The settings on record: time 25.0 min.
Assay [12] addresses Glycogen synthase kinase-3 alpha (Homo sapiens, UniProt P49840). Nature of the assay: Inhibition of GSK3A in human HeLa cells lysate at 2 uM pre incubated for 15 mins followed by ATP acyl phosphate probe addition and measured after 10 mins by LC-MS/MS analysis relative to control. Format: subcellular. The settings on record: time 25.0 min.
Assay [13] concerns the target T3, STE20-like serine/threonine-protein kinase. Nature of the assay: Inhibition of SLK in human HeLa cells lysate at 2 uM pre incubated for 15 mins followed by ATP acyl phosphate probe addition and measured after 10 mins by LC-MS/MS analysis relative to control. The settings on record: time 25.0 min. The class given is subcellular.
Assay [14] addresses Cyclin-dependent kinase 9 (Homo sapiens, UniProt P50750). Kind of assay: Inhibition of CDK9 in human HeLa cells lysate at 2 uM pre incubated for 15 mins followed by ATP acyl phosphate probe addition and measured after 10 mins by LC-MS/MS analysis relative to control. Format: subcellular. As to conditions: time 25.0 min. In a few lines: as §1
Assay [15] deals with Serine/threonine-protein kinase SMG1 (Homo sapiens, UniProt Q96Q15). Kind of assay: Inhibition of SMG1 in human HeLa cells lysate at 2 uM pre incubated for 15 mins followed by ATP acyl phosphate probe addition and measured after 10 mins by LC-MS/MS analysis relative to control. The class given is subcellular. The settings on record: time 25.0 min.
Sequence of Serine/threonine-protein kinase SMG1 (Q96Q15 whole entry): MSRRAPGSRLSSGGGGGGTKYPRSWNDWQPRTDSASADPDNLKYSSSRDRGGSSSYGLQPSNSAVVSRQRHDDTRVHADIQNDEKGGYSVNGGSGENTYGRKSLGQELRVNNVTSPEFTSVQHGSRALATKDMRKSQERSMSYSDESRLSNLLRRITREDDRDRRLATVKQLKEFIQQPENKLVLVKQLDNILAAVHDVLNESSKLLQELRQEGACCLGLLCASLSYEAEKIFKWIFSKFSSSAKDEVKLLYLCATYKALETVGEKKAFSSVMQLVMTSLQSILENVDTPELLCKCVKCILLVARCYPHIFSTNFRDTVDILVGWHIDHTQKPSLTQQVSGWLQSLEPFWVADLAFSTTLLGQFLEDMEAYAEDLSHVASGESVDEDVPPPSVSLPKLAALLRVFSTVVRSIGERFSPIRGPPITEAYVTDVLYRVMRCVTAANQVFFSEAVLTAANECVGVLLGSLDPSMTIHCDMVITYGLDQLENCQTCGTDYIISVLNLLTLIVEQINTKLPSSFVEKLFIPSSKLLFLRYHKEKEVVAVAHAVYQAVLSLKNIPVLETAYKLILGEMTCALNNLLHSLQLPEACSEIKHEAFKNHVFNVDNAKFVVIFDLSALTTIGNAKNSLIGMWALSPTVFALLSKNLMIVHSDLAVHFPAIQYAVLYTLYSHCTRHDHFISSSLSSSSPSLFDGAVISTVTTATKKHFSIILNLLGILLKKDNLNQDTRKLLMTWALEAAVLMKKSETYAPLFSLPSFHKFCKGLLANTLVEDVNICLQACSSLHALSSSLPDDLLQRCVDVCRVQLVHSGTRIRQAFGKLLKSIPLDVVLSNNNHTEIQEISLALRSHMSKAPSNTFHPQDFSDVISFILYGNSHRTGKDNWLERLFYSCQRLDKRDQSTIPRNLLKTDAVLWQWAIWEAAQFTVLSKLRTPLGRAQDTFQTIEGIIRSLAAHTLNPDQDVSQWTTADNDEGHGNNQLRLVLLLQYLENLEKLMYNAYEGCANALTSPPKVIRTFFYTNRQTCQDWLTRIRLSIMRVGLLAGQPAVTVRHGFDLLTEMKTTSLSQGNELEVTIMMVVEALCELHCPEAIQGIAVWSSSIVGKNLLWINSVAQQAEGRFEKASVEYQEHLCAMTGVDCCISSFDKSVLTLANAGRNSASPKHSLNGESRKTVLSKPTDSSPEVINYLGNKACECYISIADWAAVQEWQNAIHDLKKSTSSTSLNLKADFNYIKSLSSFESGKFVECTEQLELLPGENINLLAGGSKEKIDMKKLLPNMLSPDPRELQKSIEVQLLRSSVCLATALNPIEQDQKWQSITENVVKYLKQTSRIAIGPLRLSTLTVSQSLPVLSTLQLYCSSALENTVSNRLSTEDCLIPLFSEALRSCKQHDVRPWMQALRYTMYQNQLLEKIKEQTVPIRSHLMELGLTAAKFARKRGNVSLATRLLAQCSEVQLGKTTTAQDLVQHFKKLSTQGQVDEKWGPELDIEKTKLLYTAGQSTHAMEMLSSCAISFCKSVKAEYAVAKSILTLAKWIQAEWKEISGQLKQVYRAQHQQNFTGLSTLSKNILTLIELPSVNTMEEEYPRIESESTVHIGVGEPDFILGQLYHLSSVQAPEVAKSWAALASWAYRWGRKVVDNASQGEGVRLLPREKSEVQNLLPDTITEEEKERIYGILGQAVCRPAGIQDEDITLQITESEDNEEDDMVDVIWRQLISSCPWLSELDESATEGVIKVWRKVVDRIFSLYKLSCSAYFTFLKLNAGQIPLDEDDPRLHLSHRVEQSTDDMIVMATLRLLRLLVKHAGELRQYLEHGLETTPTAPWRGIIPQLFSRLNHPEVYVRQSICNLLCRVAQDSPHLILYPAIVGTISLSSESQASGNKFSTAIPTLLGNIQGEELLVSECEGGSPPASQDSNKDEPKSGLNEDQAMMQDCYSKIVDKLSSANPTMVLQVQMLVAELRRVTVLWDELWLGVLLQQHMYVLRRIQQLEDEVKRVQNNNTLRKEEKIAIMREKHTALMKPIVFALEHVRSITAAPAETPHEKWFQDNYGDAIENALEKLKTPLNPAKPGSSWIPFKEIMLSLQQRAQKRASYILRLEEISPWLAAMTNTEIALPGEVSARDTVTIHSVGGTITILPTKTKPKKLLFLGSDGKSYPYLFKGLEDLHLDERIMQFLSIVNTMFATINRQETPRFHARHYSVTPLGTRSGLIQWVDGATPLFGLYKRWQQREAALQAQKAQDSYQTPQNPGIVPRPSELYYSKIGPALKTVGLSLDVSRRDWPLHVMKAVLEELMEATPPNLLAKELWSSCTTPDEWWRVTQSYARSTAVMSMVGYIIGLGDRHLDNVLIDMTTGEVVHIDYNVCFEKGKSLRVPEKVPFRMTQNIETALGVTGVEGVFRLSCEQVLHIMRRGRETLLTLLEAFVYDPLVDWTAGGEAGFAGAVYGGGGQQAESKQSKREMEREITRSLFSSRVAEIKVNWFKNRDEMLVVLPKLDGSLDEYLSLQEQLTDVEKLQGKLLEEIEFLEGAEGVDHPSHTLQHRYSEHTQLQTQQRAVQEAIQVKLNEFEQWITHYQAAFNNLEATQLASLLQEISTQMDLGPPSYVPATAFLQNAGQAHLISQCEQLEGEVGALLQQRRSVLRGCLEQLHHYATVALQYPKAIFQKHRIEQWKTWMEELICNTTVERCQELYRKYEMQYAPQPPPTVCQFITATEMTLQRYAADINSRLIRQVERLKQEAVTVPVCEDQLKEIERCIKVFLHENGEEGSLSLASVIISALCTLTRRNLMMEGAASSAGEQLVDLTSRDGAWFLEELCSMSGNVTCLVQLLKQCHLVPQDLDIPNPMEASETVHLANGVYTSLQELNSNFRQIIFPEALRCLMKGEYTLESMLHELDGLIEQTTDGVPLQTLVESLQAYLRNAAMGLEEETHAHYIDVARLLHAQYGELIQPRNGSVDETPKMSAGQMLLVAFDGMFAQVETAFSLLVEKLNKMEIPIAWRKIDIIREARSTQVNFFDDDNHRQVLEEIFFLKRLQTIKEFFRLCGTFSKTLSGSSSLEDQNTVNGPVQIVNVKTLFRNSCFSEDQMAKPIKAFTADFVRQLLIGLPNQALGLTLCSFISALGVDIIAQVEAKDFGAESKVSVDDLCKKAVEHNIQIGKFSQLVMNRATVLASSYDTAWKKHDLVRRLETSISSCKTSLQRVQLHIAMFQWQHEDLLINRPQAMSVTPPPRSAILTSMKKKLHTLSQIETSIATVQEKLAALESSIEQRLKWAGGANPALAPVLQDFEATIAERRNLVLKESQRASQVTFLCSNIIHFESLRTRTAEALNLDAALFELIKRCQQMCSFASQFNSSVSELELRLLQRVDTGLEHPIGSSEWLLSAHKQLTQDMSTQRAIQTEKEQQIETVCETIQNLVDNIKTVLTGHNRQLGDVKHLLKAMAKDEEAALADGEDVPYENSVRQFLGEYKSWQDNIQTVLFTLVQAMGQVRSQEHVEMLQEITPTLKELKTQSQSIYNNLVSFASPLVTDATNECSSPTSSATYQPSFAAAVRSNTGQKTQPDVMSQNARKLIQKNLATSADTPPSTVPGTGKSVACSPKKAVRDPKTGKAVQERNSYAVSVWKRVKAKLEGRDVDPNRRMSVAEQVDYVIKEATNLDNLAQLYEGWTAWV

T3 sequence (Q9H2G2 whole entry, looked up): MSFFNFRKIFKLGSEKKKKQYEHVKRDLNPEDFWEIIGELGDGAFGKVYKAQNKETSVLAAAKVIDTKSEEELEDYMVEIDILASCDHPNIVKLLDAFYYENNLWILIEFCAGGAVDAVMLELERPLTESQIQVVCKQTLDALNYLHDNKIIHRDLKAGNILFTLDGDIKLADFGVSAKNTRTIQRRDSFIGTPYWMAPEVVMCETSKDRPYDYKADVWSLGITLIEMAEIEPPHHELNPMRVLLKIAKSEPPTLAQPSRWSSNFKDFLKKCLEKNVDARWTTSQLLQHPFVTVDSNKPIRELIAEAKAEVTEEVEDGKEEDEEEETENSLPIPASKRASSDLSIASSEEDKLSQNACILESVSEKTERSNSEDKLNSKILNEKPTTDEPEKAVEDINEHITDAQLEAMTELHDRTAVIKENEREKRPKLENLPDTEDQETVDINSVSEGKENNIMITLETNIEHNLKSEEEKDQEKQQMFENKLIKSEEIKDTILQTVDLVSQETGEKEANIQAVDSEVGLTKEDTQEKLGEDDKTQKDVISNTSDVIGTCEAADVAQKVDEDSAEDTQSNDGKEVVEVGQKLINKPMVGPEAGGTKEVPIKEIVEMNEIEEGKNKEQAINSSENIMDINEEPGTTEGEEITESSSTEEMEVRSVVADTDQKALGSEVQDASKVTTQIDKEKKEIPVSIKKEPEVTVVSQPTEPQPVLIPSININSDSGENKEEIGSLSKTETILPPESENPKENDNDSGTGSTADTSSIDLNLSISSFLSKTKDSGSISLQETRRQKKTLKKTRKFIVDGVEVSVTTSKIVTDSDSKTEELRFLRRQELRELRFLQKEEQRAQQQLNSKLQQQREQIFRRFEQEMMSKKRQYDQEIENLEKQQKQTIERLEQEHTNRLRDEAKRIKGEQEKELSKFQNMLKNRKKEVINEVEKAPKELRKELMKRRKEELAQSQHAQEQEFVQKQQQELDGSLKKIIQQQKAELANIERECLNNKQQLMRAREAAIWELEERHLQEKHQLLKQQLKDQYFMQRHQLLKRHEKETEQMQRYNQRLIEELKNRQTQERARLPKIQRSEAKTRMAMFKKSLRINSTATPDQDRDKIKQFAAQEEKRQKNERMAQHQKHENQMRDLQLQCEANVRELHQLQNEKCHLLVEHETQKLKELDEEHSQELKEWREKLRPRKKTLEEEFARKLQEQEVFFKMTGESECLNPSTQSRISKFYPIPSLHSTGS

`CCOc1cc(N2CCC(O)CC2)ccc1Nc1ncc2c(n1)N(C)c1ccccc1C(=O)N2C`: the IC50 in [1], in assay [2] and in assay [3] was > 50 µM throughout. Also, the inhibition in assay [4] was 12.7%; in [5] it was 3.1%; in assay [7], 1.8%; in [8], 12.1%; in [9] it was 2.3%; in [10], 5.7%. Besides, the inhibition in [11] is 100%; in assay [12], -5.5%; in assay [13], -6.5%; in assay [14], 11.6%; in [15], 1.8%. Also, the inhibition at 10 µM in assay [6] is -18.3%.
